Compound activity deposited in PubChem by several laboratories.
This is a sample that favours compounds with a hit; in the whole collection about 1.2% have one here.
SR-BI DiI-HDL act – activators of SR-BI mediated HDL lipid uptake | CHO ldlA[mSR-BI] cells, DiI-HDL uptake fluorescence, 3 h; 100 = double the neutral-control signal | 320,000 tested, 0.096% active | activation, % at 12.5 µM;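 active = mean replicate activation of at least 60% and every replicate at or above 60%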;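 note: 0% = median plate neutral-control signal and 100% = twice that signal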
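Test system: SR-BI-overexpressing, LDLR-lacking CHO cells; Also added: labelled HDL, 10 µg/mL; Measured by: bottom-read cell fluorescence after medium removal, ex 550/em 595 nm; Timing: 3 h uptake period with compound, 37 °C; Buffer or medium: F12, 0.5% BSA, 25 mM HEPES; Doses: single compound concentration, delivered by pin transfer.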
Efflux pump inh – inhibitors of Candida antifungal efflux pumps expressed in yeast | inhibition, % at 10 µM | S. cerevisiae Candida pump triplex, Nile Red efflux | 330,000 tested, 0.44% active;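 active = plate passing quality check with inhibition over a set limit, or well fluorescence over plate mean plus 4 SD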;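 note: Nile Red retained in pooled yeast measured as flow cytometry median fluorescence; 0% = buffer negative control and 100% = Enniatin B positive control; higher means more Nile Red kept so more efflux inhibition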
CaV13 ICDI inh – Primary screen for inhibitors of IQ motif and Ca2+-dependent inactivation inhibitor domain binding in CACNA1D, Förster resonance energy transfer in living cells, …; inhibition, % at 12.3 µM; 340,000 tested, 0.098% active; HEK cells, CFP/YFP FRET ICDI-IQ, plate reader, 10 min; percent FRET-ratio fall versus neutral wells;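 active = mean replicate inhibition of at least 30% and at least 1% of replicates passing that level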;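 note: 0% = median of the neutral control wells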
FN deposition inh – fibronectin deposition inhibition; AH1F fibroblasts, Alexa488-fibronectin deposition fluorescence, overnight; inhibition, % at 12.6 µM; 350,000 tested, 0.086% active;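 active = mean inhibition across replicates of 30% or more, regardless of how many single replicates reach that level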;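 note: positive control wells lacked labelled fibronectin entirely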
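Assay system: AH1F fibroblasts / Quantity: 10000 cells per well / Medium: DMEM plus 2% serum, read in PBS / Reagent: labelled fibronectin 24 nM / Dosing: single dose, pinned / Times: 1 h cell attachment, overnight exposure to compound and label / Signal: fluorescence, ex 485 nm, em 525 nm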
SR-BI HDL uptake – inhibitors of mouse SR-BI mediated HDL lipid uptake | ldlA[mSR-BI] CHO cells, DiI-HDL uptake fluorescence, 3 h | inhibition, % at 12.5 µM | 320,000 tested, 0.96% active | AID 488896;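 active = mean replicate inhibition of at least 70% and a set share of replicates each scoring 70 or more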;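 note: 0% = median of neutral control wells and 100% = median of positive control wells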
Target sequence (Q61009 whole entry, looked up): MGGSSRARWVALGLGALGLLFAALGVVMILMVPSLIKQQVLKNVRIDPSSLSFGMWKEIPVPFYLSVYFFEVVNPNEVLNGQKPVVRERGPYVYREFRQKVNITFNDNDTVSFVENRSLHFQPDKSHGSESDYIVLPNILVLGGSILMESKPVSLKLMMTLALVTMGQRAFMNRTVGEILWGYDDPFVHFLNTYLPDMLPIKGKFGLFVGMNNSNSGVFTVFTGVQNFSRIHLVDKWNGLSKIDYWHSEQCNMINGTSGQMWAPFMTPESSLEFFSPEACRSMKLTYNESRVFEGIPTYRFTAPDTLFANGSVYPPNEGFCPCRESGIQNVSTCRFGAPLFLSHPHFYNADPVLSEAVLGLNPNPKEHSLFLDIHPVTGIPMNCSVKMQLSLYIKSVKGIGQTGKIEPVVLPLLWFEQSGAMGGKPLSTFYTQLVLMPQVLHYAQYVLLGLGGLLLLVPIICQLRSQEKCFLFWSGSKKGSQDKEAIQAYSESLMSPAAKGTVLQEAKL
DiI quencher – quenches DiI-HDL fluorescence, an SR-BI assay artifact. shares compounds with SR-BI HDL uptake. 470 tested, 20% active. AC50, µM (top dose mostly 35 µM), inactives show at the highest dose activity change, negative = quenching. cell-free DiI-HDL fluorescence quenching, 30 min. AID 540326;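 active = quenching, a falling signal, with AC50 below a set limit tied to the top valid dose, actives reach about 32 µM in these data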
Numbers without * were called inactive; ? = inconclusive; · = no result given.

SMILES	SR-BI DiI-HDL act	Efflux pump inh	CaV13 ICDI inh	FN deposition inh	SR-BI HDL uptake	DiI quencher
O=C1C2CCCN2C(=O)N1CCCN1CCN(c2ccc([N+](=O)[O-])cc2)CC1 (configuration not stated)	-93.7	0.1	-0.8	-8.5	93.7*	-2.2%
C[C@H](CO)N1C[C@H](C)[C@H](CN(C)S(=O)(=O)c2cccs2)OCCCC[C@H](C)Oc2ccc(NS(=O)(=O)c3cn(C)cn3)cc2C1=O	·	·	·	-10.4	·	·
COc1ccccc1CNC(=O)C1CCC(CNC(=O)[C@@H]2Cc3ccccc3CN2)CC1 (some centres not stated)	-77.0	0.3	-2.4	-4.6	77.0*	-4.6%
COc1cc(/C=C2\SC(=S)N(C(C(=O)O)c3ccccc3)C2=O)ccc1O (configuration not stated)	6.7	0.3	-7.4	0.5	-6.7	·
COc1cc(-c2nnn(Cc3ccccc3C)n2)cc(OC)c1OC	-101.1	0.2	-14.0	1.8	101.1*	2.0%
Cc1ccc(-c2cc(C(F)F)n3ncc(C(=O)N4CCN(c5cccc(C)c5C)CC4)c3n2)cc1	-45.5	-0.1	-1.4	·	45.5	0.5%
Cc1ccc(-c2nn(-c3ccccc3)cc2/C=C/C(=O)OCC(=O)NC2CC2)o1	-72.4	0.3	-2.0	-2.4	72.4*	11.3%
O=C(Nc1cccc(NC(=O)c2ccccc2Cl)c1)c1ccc(F)cc1	-79.1	0.6	-20.8	2.0	79.1*	-1.3%
COc1ccc(-n2nnnc2CNC(=O)C2CC(=O)N(c3ccc(F)cc3)C2)cc1 (configuration not stated)	·	·	-4.6	-1.1	·	·
CCN(CC)C(=O)Cn1cc(C(=O)C(=O)NCCCN2CCOCC2)c2ccccc21	·	0.0	-6.2	-0.6	-20.6	·
CCN(CC)S(=O)(=O)c1cccc(C(=O)N/N=C/c2cccc(O)c2O)c1	-59.9	-0.3	-3.1	29.8	59.9	·
CCCN1C[C@H](C)[C@H](OC)CN(C)C(=O)c2ccc(NC(=O)CC)cc2OC[C@H]1C	·	·	·	-0.4	·	·
CC(C(=O)NCc1ccccc1)N(Cc1ccccc1Cl)C(=O)c1snc(C(N)=O)c1N (configuration not stated)	-84.4	0.0	-4.3	-4.0	84.4*	2.3%
O=C1C(Cc2ccc(Br)cc2)SC(=Nc2ccccc2)N1c1ccccc1 (configuration not stated)	-14.7	0.2	-3.6	-5.3	14.7	·
Cc1ccc(-c2csc(N3CCN(c4cc5c(cc4Cl)nc(-c4ccncc4)n5CCN4CCCCC4)CC3)n2)cc1	-49.4	0.5	-9.8	-9.6	49.4	·
O=C(C[C@@H]1CC[C@@H]2[C@H](COC[C@H](O)CN2Cc2cccc(Cl)c2)O1)NCC1CCCCC1	·	·	·	-8.3	·	·
Cc1ccccc1NC(=O)N(CCc1nc2ccccc2[nH]1)Cc1ccccc1	-96.2	-0.1	·	·	96.3*	5.6%
COc1cc(C2CC(=O)c3c([nH]c(C(=O)OCCOC(C)C)c3C)C2)cc(OC)c1OC (configuration not stated)	-81.7	0.1	-10.4	3.3	81.7*	-1.6%
Cc1cc(=O)oc2cc(OCC(=O)N3CCN(C(=O)C4COc5ccccc5O4)CC3)c(Cl)cc12 (configuration not stated)	-79.8	0.1	-5.1	-9.4	79.8*	-4.5%
Cc1ccccc1-c1cc(C(=O)NCc2cccc(Br)c2)nn1CC1CC(c2cccc([N+](=O)[O-])c2)=NO1 (configuration not stated)	-33.6	0.2	-5.3	-3.5	33.6	-0.6%
O=C(O)CC(C(=O)Nc1cccc(C(F)(F)F)c1)C1CCCO1 (configuration not stated)	17.2	0.0	-6.2	15.4	-17.2	-3.4%
O=C(C[C@H]1C[C@@H]2c3cc(NC(=O)NC4CCCC4)ccc3O[C@@H]2[C@H](CO)O1)NCc1ccc(Cl)cc1	·	·	·	-8.3	·	·
O=C(c1cccc(C(F)(F)F)c1)N1CCOc2ccccc21	-36.6	0.4	-3.9	4.3	36.6	·
CCOc1ccc(C(=O)Nc2ccc(S(=O)(=O)N3C[C@@H]4C[C@@H](C3)c3cccc(=O)n3C4)cc2)cc1	-74.9	0.2	·	·	74.9*	-1.3%
CC(C)(C)OC(=O)N1CSC[C@H]1C(=O)NC[C@H](CC(=O)O)c1ccc(Cl)cc1	-78.2	0.6	-17.9	1.0	78.2*	-3.6%
SMILES	SR-BI DiI-HDL act	Efflux pump inh	CaV13 ICDI inh	FN deposition inh	SR-BI HDL uptake	DiI quencher
CCCCN(Cc1ccccc1)c1ncnc2nc[nH]c12	-74.3	0.0	·	·	74.3*	0.1%
CN(C)c1ccc(/C=C2\Oc3ccc(C#Cc4cccc(N)c4)cc3C2=O)cc1	-70.3	0.4	·	·	?	-13.7%
O=C(/C=C\c1ccccc1[N+](=O)[O-])Nc1ccccc1	-42.6	0.0	0.5	12.0	42.6	·
COc1cccc(-c2csc(N3CCN(C(=S)Nc4cccc(Cl)c4)CC3)n2)c1	-78.8	-0.2	-7.3	·	78.8*	-5.8%
C[C@@H]1CCCCO[C@H](CN(C)C(=O)Nc2cccc3ccccc23)[C@@H](C)CN([C@@H](C)CO)C(=O)c2cc(NS(=O)(=O)c3ccccc3)ccc2O1	·	·	·	-2.9	·	·
COCC(=O)N(C)C[C@@H]1Oc2cc(-c3ccccc3F)ccc2S(=O)(=O)N([C@H](C)CO)C[C@@H]1C	·	·	·	-2.3	·	·
CCOc1ccccc1NS(=O)(=O)c1cccc2nsnc12	17.4	0.0	·	·	-17.4	·
Cn1c(CCN2CCN(c3ccccn3)CC2)nc2cc(NS(=O)(=O)c3ccc(Cl)cc3)ccc21	-72.8	0.2	-12.4	12.0	72.8*	-1.5%
CC(C)(C)C(=O)Nc1sc2c(c1-c1nc3ccccc3[nH]1)CCCC2	-104.4	1.1	-7.7	·	104.3*	8.97µM*
COc1ccc(C(=O)/C=C/Nc2ccc(NC(C)=O)cc2)cc1OC	-45.6	-0.2	-9.3	·	45.6	·
N#Cc1ccccc1S(=O)(=O)N1CCN(C(=O)C2CC(=O)N(c3ccc4c(c3)OCCO4)C2)CC1 (configuration not stated)	0.8	0.0	-2.5	-3.4	-0.8	-10.3%
C[C@@H]1CCCCO[C@@H](CN(C)Cc2ccccc2)[C@@H](C)CN([C@H](C)CO)C(=O)c2cc(NS(=O)(=O)c3cn(C)cn3)ccc2O1	·	·	·	-17.9	·	·
COCCNC(=O)C[C@@H]1C[C@@H]2c3cc(NC(=O)c4cccnc4)ccc3O[C@@H]2[C@@H](CO)O1	·	·	·	0.2	·	·
COc1cc(/C=N/NC(=O)Cc2csc(C)n2)ccc1OCC(C)C	-81.9	-0.1	-5.0	3.1	81.9*	-2.5%
COc1ccc(CCn2c(C)cc(C(=O)CSc3nc(N)cc(=O)[nH]3)c2C)cc1	-81.1	0.1	-4.3	-2.9	81.1*	1.1%
CCCCN(CCCC)C(=S)N/N=C/c1c(C)[nH]n(-c2ccccc2)c1=O	-17.9	0.2	-7.0	·	17.9	·
COc1cc(OC)nc(NC(=O)NS(=O)(=O)c2ccccc2Cl)n1	·	-0.1	-2.1	-1.6	·	·
COC(=O)c1c(C)[nH]c(C(=O)C(C)OC(=O)C2CC(=O)N(c3ccc(C)cc3)C2)c1C (configuration not stated)	-77.4	0.4	-2.1	4.6	77.4*	-2.1%
